The test system of test [1] is Aspergillus niger. The experiment in a line: Antifungal activity against Aspergillus niger; Range is 16-32. It counts as functional. The method, boiled down: (§1)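 Agar dilution MIC. Twofold serial drug dilutions in yeast nitrogen base medium with 1% dextrose, 0.15% asparagine and 1.5% agar. Agar surfaces inoculated using a Steers multiple inocula replicator, then incubated at 35 °C for 24-48 h. MIC was recorded as the lowest concentration inhibiting visible growth. Amphotericin B, miconazole and nystatin served as controls.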

The subject of test [2] is Candida albicans. The experiment in a line: Antifungal activity against Candida albicans; Range is 8-16. It counts as functional. Put shortly: as §1
For a further test, the system named is Diutina rugosa. The test is described as follows: Antifungal activity against Candida rugosa. Format: functional. Put shortly: as §1
A further test relates to Mucor fragilis. The test is described as follows: Antifungal activity against Mucor fragilis. Format: functional. Put shortly:
as §1

In test [3] the test system is Kluyveromyces marxianus. The experiment in a line: Antifungal activity against Candida pseudotropicalis; Range is 8-16. It counts as functional. Put shortly: as §1
In test [4] the test system is Candida tropicalis. The experiment in a line: Antifungal activity against Candida tropicalis. It counts as functional. The method, boiled down: as §1
Test [5] concerns Candida albicans. The test is described as follows: Antifungal activity against Candida stellatoidea. Format: functional. The method, boiled down: as §1
Test [6] concerns Kluyveromyces marxianus. The experiment in a line: Antifungal activity against Candida pseudotropicalis. Format: functional. The method, boiled down:
as §1

For test [7], the system named is Candida albicans. The test is described as follows: Antifungal activity against Candida albicans. Format: functional. The method, boiled down: as §1
The subject of test [8] is Trichophyton rubrum. The test is described as follows: Antifungal activity against Trichophyton rubrum. Format: functional. Put shortly: as §1
The subject of test [9] is Trichophyton benhamiae. The experiment in a line: Antifungal activity against Trichophyton mentagrophytes. Format: functional, trychophyton mentagrophytes. The method, boiled down:
as §1

In the next test the test system is Candida parapsilosis. The experiment in a line: Antifungal activity against Candida parapsilosis. Format: functional. Particulars: Lodderomyces parapsilosis. Put shortly:
as §1

For test [10], the system named is Aspergillus niger. The experiment in a line: Antifungal activity against Aspergillus niger. Format: functional. Put shortly: as §1
Test [11] concerns Trichophyton rubrum. The test is described as follows: Antifungal activity against Trichophyton rubrum; Range is 2-4. Format: functional. The method, boiled down: as §1
In test [12] the test system is Candida tropicalis. The experiment in a line: Antifungal activity against Candida tropicalis; Range is 8-16. It counts as functional. Put shortly: as §1
Test [13] concerns Trichophyton rubrum. The experiment in a line: Antifungal activity against Trichophyton rubrum; Range is 64-128. Format: functional.
Test [14] relates to Trichophyton benhamiae. The test is described as follows: Antifungal activity against Trichophyton mentagrophytes; Range is 64-128. Format: functional, trychophyton mentagrophytes. The method, boiled down: as §1
For test [15], the system named is Aspergillus niger. The experiment in a line: Antifungal activity against Aspergillus niger; Range is 64-128. Format: functional. Put shortly: as §1
Test [16] has as its system Trichophyton rubrum. The experiment in a line: Antifungal activity against Trichophyton rubrum; Range is 1-2. Format: functional. Put shortly: as §1
The subject of test [17] is Aspergillus niger. The experiment in a line: Antifungal activity against Aspergillus niger; Range is 32-64. Format: functional. The method, boiled down: as §1

Converted amounts (≈) assume the structure as drawn.

As a reminder, the MIC is the smallest concentration in the dilution series that meets the test's criterion for growth inhibition. Low values mean a more susceptible organism, high ones a less susceptible organism. With `c1ccc(OCc2nnc3ccncc3n2)cc1`, the MIC against Aspergillus niger [1] stood at 16 µg/mL (≈ 67.2 µM); in the test with Candida albicans [2], 8 µg/mL (≈ 33.6 µM); with Diutina rugosa, 8 µg/mL (≈ 33.6 µM); in the test with Mucor fragilis, 4 µg/mL (≈ 16.8 µM); against Kluyveromyces marxianus [3], 8 µg/mL (≈ 33.6 µM); against Candida tropicalis [4], 16 µg/mL (≈ 67.2 µM). In the test with Candida albicans [5], this molecule had a minimum inhibitory concentration (MIC) of 16 µg/mL (≈ 67.2 µM).
For the molecule `c1cnc2nncnc2c1`, the MIC came to 16 µg/mL (≈ 121 µM) against Aspergillus niger [1]; 32 µg/mL (≈ 242 µM) against Kluyveromyces marxianus [6]; 64 µg/mL (≈ 484 µM) against Candida albicans [7]; 32 µg/mL (≈ 242 µM) against Trichophyton rubrum [8]; 32 µg/mL (≈ 242 µM) against Trichophyton benhamiae [9]; 32 µg/mL (≈ 242 µM) in the test on Candida parapsilosis. This molecule yielded a minimal inhibitory concentration (MIC) with Candida tropicalis [4] of 64 µg/mL (≈ 484 µM).
Regarding `Cc1nc(C)c2nc(-c3ccc(F)cc3)nnc2c1N`, the MIC is more than 128 µg/mL with Candida albicans [7]; 128 µg/mL (≈ 475 µM) against Trichophyton rubrum [8]; more than 128 µg/mL against Diutina rugosa; 128 µg/mL (≈ 475 µM) against Trichophyton benhamiae [9]; more than 128 µg/mL with Aspergillus niger [10]; 128 µg/mL (≈ 475 µM) in the test on Mucor fragilis. The MIC against Candida parapsilosis, in the test with Candida tropicalis [4] and against Candida albicans [5] was more than 128 µg/mL throughout.
In the case of `c1ccc(-c2nnc3ccncc3n2)cc1`, the MIC with Aspergillus niger [1] is 16 µg/mL (≈ 76.8 µM); against Trichophyton rubrum [11], 2 µg/mL (≈ 9.61 µM); against Candida albicans [7], 16 µg/mL (≈ 76.8 µM); against Diutina rugosa, 32 µg/mL (≈ 154 µM); against Trichophyton benhamiae [9] it was 8 µg/mL (≈ 38.4 µM); with Mucor fragilis, more than 128 µg/mL. Also, the MIC in the test on Candida parapsilosis was 16 µg/mL (≈ 76.8 µM); in the test with Candida tropicalis [12] it was 8 µg/mL (≈ 38.4 µM); against Kluyveromyces marxianus [3] it was 8 µg/mL (≈ 38.4 µM); in the test with Candida albicans [5], 16 µg/mL (≈ 76.8 µM).
Take `Cc1cc2nnc(-c3ccc(F)cc3)nc2c(C)n1`: the MIC against Kluyveromyces marxianus [6] was 128 µg/mL (≈ 503 µM); against Candida albicans [7], 128 µg/mL (≈ 503 µM); in the test on Trichophyton rubrum [8], 64 µg/mL (≈ 252 µM); in the test with Diutina rugosa, more than 128 µg/mL; in the test on Trichophyton benhamiae [9] it was 64 µg/mL (≈ 252 µM); against Aspergillus niger [10] it was 128 µg/mL (≈ 503 µM). For the same molecule, the MIC against Mucor fragilis was 64 µg/mL (≈ 252 µM); against Candida tropicalis [4] it was 128 µg/mL (≈ 503 µM); in the test with Candida albicans [5] it was more than 128 µg/mL.
With `Cc1nnc2c(cnc3ccccc32)n1`, the MIC against Aspergillus niger [1] stood at 16 µg/mL (≈ 81.5 µM); in the test with Kluyveromyces marxianus [6], 32 µg/mL (≈ 163 µM); in the test with Candida albicans [7], 32 µg/mL (≈ 163 µM); in the test on Trichophyton rubrum [8], 32 µg/mL (≈ 163 µM); against Trichophyton benhamiae [9] it was 32 µg/mL (≈ 163 µM); in the test on Candida parapsilosis, 32 µg/mL (≈ 163 µM). The lowest concentration to inhibit growth in the test on Candida tropicalis [4] (MIC) was 32 µg/mL (≈ 163 µM).
`CC1(C)N=Nc2c(cnc3ccccc23)N1`: the MIC is 64 µg/mL (≈ 302 µM) against Trichophyton rubrum [13]; 128 µg/mL (≈ 603 µM) against Kluyveromyces marxianus [6]; 128 µg/mL (≈ 603 µM) in the test on Candida albicans [7]; 64 µg/mL (≈ 302 µM) against Trichophyton benhamiae [14]; 128 µg/mL (≈ 603 µM) against Aspergillus niger [10]; 128 µg/mL (≈ 603 µM) with Candida parapsilosis. For the same molecule, the MIC in the test on Candida tropicalis [4] worked out at 128 µg/mL (≈ 603 µM).
As to `CN1CCN(/C=C/c2nnc3ccncc3n2)CC1`, the MIC against Kluyveromyces marxianus [6] was 128 µg/mL (≈ 499 µM); against Aspergillus niger [15], 64 µg/mL (≈ 250 µM); in the test with Candida albicans [7] it was 128 µg/mL (≈ 499 µM); against Diutina rugosa it was 32 µg/mL (≈ 125 µM); against Mucor fragilis, 128 µg/mL (≈ 499 µM); against Candida tropicalis [4], 128 µg/mL (≈ 499 µM). Further, the MIC against Candida albicans [5] was 32 µg/mL (≈ 125 µM).
With `CC1(C)N=Nc2ccncc2N1`, the MIC in the test with Kluyveromyces marxianus [6], against Candida albicans [7], in the test on Trichophyton rubrum [8], in the test with Trichophyton benhamiae [9], in the test with Aspergillus niger [10] and in the test on Candida parapsilosis was 128 µg/mL (≈ 789 µM) in each case. Also, in the test on Candida tropicalis [4], it took 128 µg/mL (≈ 789 µM) to inhibit growth (MIC).
In the case of `c1ccc2c3c(cnc2c1)NC1(CCCCC1)N=N3`, the MIC was 128 µg/mL (≈ 507 µM) in the test with Kluyveromyces marxianus [6]; 128 µg/mL (≈ 507 µM) in the test with Candida albicans [7]; 64 µg/mL (≈ 254 µM) in the test with Trichophyton rubrum [8]; 64 µg/mL (≈ 254 µM) with Trichophyton benhamiae [9]; 128 µg/mL (≈ 507 µM) in the test with Aspergillus niger [10]; 128 µg/mL (≈ 507 µM) against Candida parapsilosis. The molecule also showed an MIC in the test on Candida tropicalis [4] of 128 µg/mL (≈ 507 µM).
On to `c1ccc(-c2ccc(-c3nnc4ccncc4n3)cc2)cc1`, for which the MIC in the test on Kluyveromyces marxianus [6] was 128 µg/mL (≈ 450 µM); against Aspergillus niger [15], 64 µg/mL (≈ 225 µM); with Candida albicans [7], 128 µg/mL (≈ 450 µM); against Diutina rugosa, more than 128 µg/mL; against Mucor fragilis it was 128 µg/mL (≈ 450 µM); with Candida tropicalis [4], 128 µg/mL (≈ 450 µM). For the same molecule, the MIC against Candida albicans [5] is more than 128 µg/mL.
As to `c1cc2nnc(C3CCCC3)nc2cn1`, the minimum inhibitory concentration (MIC) was determined as 16 µg/mL (≈ 79.9 µM) against Aspergillus niger [1]; 16 µg/mL (≈ 79.9 µM) against Kluyveromyces marxianus [6]; 8 µg/mL (≈ 40 µM) with Candida albicans [2]; 16 µg/mL (≈ 79.9 µM) in the test on Diutina rugosa; 4 µg/mL (≈ 20 µM) with Mucor fragilis; 64 µg/mL (≈ 320 µM) in the test with Candida tropicalis [4]. Besides, in the test on Candida albicans [5], the MIC was 32 µg/mL (≈ 160 µM).
In the case of `Fc1cccc(-c2nnc3ccncc3n2)c1`, the MIC in the test on Trichophyton rubrum [16] came to 1 µg/mL (≈ 4.42 µM); against Aspergillus niger [1], 16 µg/mL (≈ 70.7 µM); against Kluyveromyces marxianus [6] it was 8 µg/mL (≈ 35.4 µM); against Candida albicans [7], 16 µg/mL (≈ 70.7 µM); against Diutina rugosa it was 16 µg/mL (≈ 70.7 µM); against Trichophyton benhamiae [9] it was 4 µg/mL (≈ 17.7 µM). Also, the MIC turned out to be 16 µg/mL (≈ 70.7 µM) against Mucor fragilis, 16 µg/mL (≈ 70.7 µM) with Candida parapsilosis, 8 µg/mL (≈ 35.4 µM) against Candida tropicalis [12] and 32 µg/mL (≈ 141 µM) in the test on Candida albicans [5].
For `Cc1nnc2ncccc2n1`, the MIC in the test on Aspergillus niger [17] came to 32 µg/mL (≈ 219 µM); with Kluyveromyces marxianus [6], 128 µg/mL (≈ 876 µM); against Candida albicans [7], 128 µg/mL (≈ 876 µM); with Trichophyton rubrum [8] it was 128 µg/mL (≈ 876 µM); in the test with Trichophyton benhamiae [9], 128 µg/mL (≈ 876 µM); in the test on Candida parapsilosis, 64 µg/mL (≈ 438 µM). In the test on Candida tropicalis [4], this molecule returned an MIC of 128 µg/mL (≈ 876 µM).

These data come from ChEMBL document CHEMBL1124369, “Pyrido[3,4-e]-1,2,4-triazines and related heterocycles as potential antifungal agents” (1989).
